Laboratory results from the M2OR odorant receptor database.
Changes are numbered by the printed parent chain.

What was measured:
Settings in all cases: stereoisomer not certain
OR5AR1 (Homo sapiens) = biological target: T1, OR5AR1 (Homo sapiens) (UniProt Q8NGP9)
T1 sequence (whole entry): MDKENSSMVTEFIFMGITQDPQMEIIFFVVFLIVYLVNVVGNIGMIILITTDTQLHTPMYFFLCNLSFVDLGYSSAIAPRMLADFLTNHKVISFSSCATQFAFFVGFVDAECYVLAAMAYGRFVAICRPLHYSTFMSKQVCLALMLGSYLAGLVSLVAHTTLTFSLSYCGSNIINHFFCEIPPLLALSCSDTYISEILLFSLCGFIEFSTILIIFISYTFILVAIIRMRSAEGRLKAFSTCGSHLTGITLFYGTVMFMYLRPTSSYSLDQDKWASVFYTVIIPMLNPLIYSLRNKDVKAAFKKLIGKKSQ
Procedure, shortened: (§1)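 Transient luciferase assays in mammalian cell lines were common, though methods varied by source. The values come from published papers and their supplementary material, with extra details from the original authors when needed. Responsive refers to a measured signal the original authors judged statistically different from baseline, and non-responsive (inactive) to the remainder.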

OR5AS1 (Homo sapiens) = biological target: T2, OR5AS1 (Homo sapiens) (UniProt Q8N127)
T2 sequence (whole entry): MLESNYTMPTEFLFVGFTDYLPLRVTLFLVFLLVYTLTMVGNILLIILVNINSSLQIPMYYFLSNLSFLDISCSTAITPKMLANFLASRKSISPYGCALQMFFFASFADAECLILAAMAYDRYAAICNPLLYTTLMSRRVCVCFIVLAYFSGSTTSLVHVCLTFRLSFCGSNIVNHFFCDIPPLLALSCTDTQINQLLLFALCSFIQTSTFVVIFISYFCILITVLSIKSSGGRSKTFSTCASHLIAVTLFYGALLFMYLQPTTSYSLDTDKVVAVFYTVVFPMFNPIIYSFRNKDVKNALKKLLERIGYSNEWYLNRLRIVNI
Procedure, shortened: as §1

OR5AU1 (Homo sapiens) = biological target: T3, OR5AU1 (Homo sapiens) (UniProt Q8NGC0)
T3 sequence (whole entry): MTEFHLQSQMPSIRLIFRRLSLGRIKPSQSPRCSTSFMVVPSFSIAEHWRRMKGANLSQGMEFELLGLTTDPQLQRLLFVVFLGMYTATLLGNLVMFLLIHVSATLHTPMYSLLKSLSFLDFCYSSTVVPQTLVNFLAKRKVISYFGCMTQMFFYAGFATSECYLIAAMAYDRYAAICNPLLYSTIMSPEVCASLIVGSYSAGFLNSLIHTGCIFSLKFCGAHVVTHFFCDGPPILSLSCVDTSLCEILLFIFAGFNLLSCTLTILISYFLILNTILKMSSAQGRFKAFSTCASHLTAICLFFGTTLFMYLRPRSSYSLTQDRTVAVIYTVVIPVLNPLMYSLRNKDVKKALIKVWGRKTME
Procedure, shortened: as §1

OR5B12 (Homo sapiens) = biological target: T4, OR5B12 (Homo sapiens) (UniProt Q96R08)
T4 sequence (whole entry): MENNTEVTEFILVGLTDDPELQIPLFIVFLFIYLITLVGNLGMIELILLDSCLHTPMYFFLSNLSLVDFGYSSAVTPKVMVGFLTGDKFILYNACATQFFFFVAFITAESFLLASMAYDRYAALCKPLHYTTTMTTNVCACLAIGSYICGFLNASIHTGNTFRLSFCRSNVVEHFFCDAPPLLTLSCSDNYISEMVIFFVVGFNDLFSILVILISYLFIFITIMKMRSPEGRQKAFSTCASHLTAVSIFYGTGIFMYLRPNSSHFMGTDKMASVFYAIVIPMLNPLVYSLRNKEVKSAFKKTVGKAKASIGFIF
Procedure, shortened: as §1

OR5B17 (Homo sapiens) = biological target: T5, OR5B17 (Homo sapiens) (UniProt Q8NGF7)
T5 sequence (whole entry): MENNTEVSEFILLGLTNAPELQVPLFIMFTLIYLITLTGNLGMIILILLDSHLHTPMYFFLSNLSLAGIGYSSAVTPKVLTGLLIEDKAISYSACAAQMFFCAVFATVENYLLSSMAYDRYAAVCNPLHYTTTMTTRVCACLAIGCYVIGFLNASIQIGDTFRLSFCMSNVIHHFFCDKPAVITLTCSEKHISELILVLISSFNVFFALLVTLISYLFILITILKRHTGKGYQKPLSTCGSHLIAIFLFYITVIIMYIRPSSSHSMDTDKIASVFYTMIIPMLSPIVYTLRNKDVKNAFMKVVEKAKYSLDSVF
Procedure, shortened: as §1

OR5B2 (Homo sapiens) = biological target: T6, OR5B2 (Homo sapiens) (UniProt Q96R09)
T6 sequence (whole entry): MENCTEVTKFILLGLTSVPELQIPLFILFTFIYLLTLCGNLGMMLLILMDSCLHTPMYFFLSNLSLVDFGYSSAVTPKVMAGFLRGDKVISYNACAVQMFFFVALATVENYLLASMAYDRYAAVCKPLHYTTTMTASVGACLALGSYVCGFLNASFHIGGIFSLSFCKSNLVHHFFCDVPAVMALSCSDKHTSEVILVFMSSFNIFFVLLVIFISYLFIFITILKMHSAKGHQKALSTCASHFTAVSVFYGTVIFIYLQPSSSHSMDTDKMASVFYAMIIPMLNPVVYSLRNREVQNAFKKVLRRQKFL
Procedure, shortened: as §1

OR5B2 E6D = system: T7, OR5B2 E6D
T7 sequence (whole entry): T6 sequence (whole entry) with E6D
Procedure, shortened: as §1

OR5B21 (Homo sapiens) = biological target: T8, OR5B21 (Homo sapiens) (UniProt A6NL26)
T8 sequence (whole entry): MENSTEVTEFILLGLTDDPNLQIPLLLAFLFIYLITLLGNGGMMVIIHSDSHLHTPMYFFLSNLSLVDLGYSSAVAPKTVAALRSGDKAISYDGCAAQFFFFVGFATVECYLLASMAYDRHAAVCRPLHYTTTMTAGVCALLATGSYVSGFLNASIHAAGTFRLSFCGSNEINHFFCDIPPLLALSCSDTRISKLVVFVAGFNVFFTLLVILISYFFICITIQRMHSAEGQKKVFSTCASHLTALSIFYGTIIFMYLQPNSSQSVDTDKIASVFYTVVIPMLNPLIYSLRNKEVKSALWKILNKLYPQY
Procedure, shortened: as §1

OR5B3 (Homo sapiens) = biological target: T9, OR5B3 (Homo sapiens) (UniProt Q8NH48)
T9 sequence (whole entry): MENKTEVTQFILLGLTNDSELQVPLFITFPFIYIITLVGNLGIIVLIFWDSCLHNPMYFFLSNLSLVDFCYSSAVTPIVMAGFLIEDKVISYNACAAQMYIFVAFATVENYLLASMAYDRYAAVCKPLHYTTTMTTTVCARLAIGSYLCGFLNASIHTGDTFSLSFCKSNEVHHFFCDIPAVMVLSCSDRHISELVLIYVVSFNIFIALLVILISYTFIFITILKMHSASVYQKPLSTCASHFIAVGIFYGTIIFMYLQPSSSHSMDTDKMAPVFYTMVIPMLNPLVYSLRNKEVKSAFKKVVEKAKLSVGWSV
Procedure, shortened: as §1

OR5B3 I198V G247A = system: T10, OR5B3 I198V G247A
T10 sequence (whole entry): T9 sequence (whole entry) with I198V, G247A
Procedure, shortened: as §1

OR5BC C141R = system: T11, OR5BC C141R
T11 sequence (whole entry): T4 sequence (whole entry) with C141R
Procedure, shortened: as §1

OR5BH L80I I85M = system: T12, OR5BH L80I I85M
T12 sequence (whole entry): T5 sequence (whole entry) with L80I, I85M
Procedure, shortened: as §1

OR5BH L80I = system: T13, OR5BH L80I
T13 sequence (whole entry): T5 sequence (whole entry) with L80I
Procedure, shortened: as §1

OR5C1 (Homo sapiens) = biological target: T14, OR5C1 (Homo sapiens) (UniProt Q8NGR4)
T14 sequence (whole entry): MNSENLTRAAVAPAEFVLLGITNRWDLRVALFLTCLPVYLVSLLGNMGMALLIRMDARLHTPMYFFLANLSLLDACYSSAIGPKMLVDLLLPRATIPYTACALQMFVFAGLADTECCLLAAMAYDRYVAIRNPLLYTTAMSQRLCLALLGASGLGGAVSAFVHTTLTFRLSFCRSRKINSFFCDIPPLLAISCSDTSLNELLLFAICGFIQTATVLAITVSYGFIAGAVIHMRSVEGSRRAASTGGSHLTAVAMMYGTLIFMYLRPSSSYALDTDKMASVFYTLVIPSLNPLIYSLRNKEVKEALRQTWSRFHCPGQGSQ
Procedure, shortened: as §1

OR5D13 (Homo sapiens) = biological target: T15, OR5D13 (Homo sapiens) (UniProt Q8NGL4)
T15 sequence (whole entry): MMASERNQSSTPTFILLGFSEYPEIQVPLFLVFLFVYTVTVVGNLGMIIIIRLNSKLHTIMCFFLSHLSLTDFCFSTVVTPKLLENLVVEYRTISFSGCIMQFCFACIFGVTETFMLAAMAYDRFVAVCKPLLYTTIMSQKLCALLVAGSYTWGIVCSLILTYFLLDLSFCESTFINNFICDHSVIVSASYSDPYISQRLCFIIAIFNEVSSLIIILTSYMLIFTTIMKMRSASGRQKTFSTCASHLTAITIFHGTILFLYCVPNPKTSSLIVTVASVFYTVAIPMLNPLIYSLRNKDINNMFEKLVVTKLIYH
Procedure, shortened: as §1

OR5D14 (Homo sapiens) = biological target: T16, OR5D14 (Homo sapiens) (UniProt Q8NGL3)
T16 sequence (whole entry): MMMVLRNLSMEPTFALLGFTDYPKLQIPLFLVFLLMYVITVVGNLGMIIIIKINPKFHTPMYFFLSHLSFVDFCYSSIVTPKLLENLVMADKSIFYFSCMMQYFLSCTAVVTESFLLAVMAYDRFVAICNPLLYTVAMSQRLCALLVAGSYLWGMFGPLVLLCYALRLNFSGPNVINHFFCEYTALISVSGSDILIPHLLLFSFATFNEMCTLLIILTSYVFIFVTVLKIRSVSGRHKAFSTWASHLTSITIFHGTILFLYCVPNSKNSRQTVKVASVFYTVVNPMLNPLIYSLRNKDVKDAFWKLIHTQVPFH
Procedure, shortened: as §1

OR5D16 (Homo sapiens) = biological target: T17, OR5D16 (Homo sapiens) (UniProt Q8NGK9)
T17 sequence (whole entry): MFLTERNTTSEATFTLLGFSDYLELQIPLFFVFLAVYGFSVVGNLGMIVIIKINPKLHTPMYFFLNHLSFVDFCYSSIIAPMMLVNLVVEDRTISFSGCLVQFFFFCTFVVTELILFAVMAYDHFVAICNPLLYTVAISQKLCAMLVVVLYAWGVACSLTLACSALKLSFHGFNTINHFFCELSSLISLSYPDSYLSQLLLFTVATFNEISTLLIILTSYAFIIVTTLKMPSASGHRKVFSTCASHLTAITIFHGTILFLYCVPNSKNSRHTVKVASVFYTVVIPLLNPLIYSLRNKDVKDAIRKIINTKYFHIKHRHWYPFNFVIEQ
Procedure, shortened: as §1

OR5D18 (Homo sapiens) = biological target: T18, OR5D18 (Homo sapiens) (UniProt Q8NGL1)
T18 sequence (whole entry): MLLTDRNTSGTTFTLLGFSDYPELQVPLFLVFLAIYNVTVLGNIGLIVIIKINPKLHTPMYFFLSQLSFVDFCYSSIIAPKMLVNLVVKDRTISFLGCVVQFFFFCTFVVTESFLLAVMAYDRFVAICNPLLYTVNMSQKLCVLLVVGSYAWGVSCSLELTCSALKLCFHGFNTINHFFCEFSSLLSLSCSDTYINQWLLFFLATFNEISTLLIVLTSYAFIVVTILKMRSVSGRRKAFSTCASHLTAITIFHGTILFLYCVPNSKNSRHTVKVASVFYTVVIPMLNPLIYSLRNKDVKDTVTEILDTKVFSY
Procedure, shortened: as §1

OR5DD C62Y = system: T19, OR5DD C62Y
T19 sequence (whole entry): T15 sequence (whole entry) with C62Y
Procedure, shortened: as §1

OR5DE S249A L290P = system: T20, OR5DE S249A L290P
T20 sequence (whole entry): T16 sequence (whole entry) with S249A, L290P
Procedure, shortened: as §1

Measured: odorant receptor agonist call;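 also: active if original authors judged signal statistically different from baseline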

CCCCCCC=CCCC=O
inactive: OR5AR1 (Homo sapiens) | OR5AS1 (Homo sapiens) | OR5AU1 (Homo sapiens) | OR5B12 (Homo sapiens) | OR5B17 (Homo sapiens) | OR5B2 (Homo sapiens) | OR5B2 E6D | OR5B21 (Homo sapiens) | OR5B3 (Homo sapiens) | OR5B3 I198V G247A | OR5BC C141R | OR5BH L80I I85M | OR5BH L80I | OR5C1 (Homo sapiens) | OR5D13 (Homo sapiens) | OR5D14 (Homo sapiens) | OR5D16 (Homo sapiens) | OR5D18 (Homo sapiens) | OR5DD C62Y | OR5DE S249A L290P

CC(CO)CS (stereo not given)
inactive: OR5AR1 (Homo sapiens) | OR5AS1 (Homo sapiens) | OR5AU1 (Homo sapiens) | OR5B12 (Homo sapiens) | OR5B17 (Homo sapiens) | OR5B2 (Homo sapiens) | OR5B21 (Homo sapiens) | OR5B3 (Homo sapiens) | OR5C1 (Homo sapiens) | OR5D13 (Homo sapiens) | OR5D14 (Homo sapiens) | OR5D16 (Homo sapiens) | OR5D18 (Homo sapiens)

CCCCCC1C(=O)CCC1CC(=O)OC (stereo not given)
inactive: OR5B17 (Homo sapiens)

Cc1ccc(C(C)C)cc1O
inactive: OR5B17 (Homo sapiens)
